According to ChEMBL document CHEMBL3046353, “Synthesis and fungicidal activity of some 5-membered heterocyclic derivatives containing benzimidazoles” (1993):
The source made the active and inactive calls. No cut-off for these calls is given here.

Tests used:
[1] = test system: Sagittaria latifolia; test: Herbicidal activity against Sagittaria latifolia (broadleaf arrowhead) under paddy conditions; type: functional, organism-based
[2] = test system: Sagittaria latifolia; test: Pre-emergence herbicidal activity against Sagittaria latifolia (broadleaf arrowhead); type: functional, organism-based
[3] = test system: Sagittaria latifolia; test: Post-emergence herbicidal activity against Sagittaria latifolia (broadleaf arrowhead); type: functional, organism-based
[4] = test system: Schoenoplectus acutus; test: Herbicidal activity against Schoenoplectus acutus (hardstem bulrush) under paddy conditions; type: functional, organism-based
[5] = test system: Schoenoplectus acutus; test: Post-emergence herbicidal activity against Schoenoplectus acutus (hardstem bulrush); type: functional, organism-based
[6] = test system: Schoenoplectus acutus; test: Pre-emergence herbicidal activity against Schoenoplectus acutus (hardstem bulrush); type: functional, organism-based
[7] = test system: Echinochloa crus-galli; test: Herbicidal activity against Echinochloa crus-galli (barnyard grass) under paddy conditions; type: functional, organism-based
[8] = test system: Echinochloa crus-galli; test: Post-emergence herbicidal activity against Echinochloa crus-galli (barnyard grass); type: functional, organism-based
[9] = test system: Oryza sativa; test: Herbicidal activity against Oryza sativa (rice) under paddy conditions; type: functional, organism-based
[10] = test system: Echinochloa crus-galli; test: Pre-emergence herbicidal activity against Echinochloa crus-galli (barnyard grass); type: functional, organism-based
[11] = test system: Oryza sativa; test: Pre-emergence herbicidal activity against Oryza sativa (rice); type: functional, organism-based
[12] = test system: Abutilon theophrasti; test: Post-emergence herbicidal activity against Abutilon theophrasti (velvetleaf); type: functional, organism-based
[13] = test system: Oryza sativa; test: Post-emergence herbicidal activity against Oryza sativa (rice); type: functional, organism-based
[14] = test system: Abutilon theophrasti; test: Pre-emergence herbicidal activity against Abutilon theophrasti (velvetleaf); type: functional, organism-based
[15] = test system: Convolvulaceae; test: Herbicidal activity against Convolvulaceae (morning glory family) under paddy conditions; type: functional, organism-based
[16] = test system: Convolvulaceae; test: Post-emergence herbicidal activity against Convolvulaceae (morning glory family); type: functional, organism-based
[17] = test system: Avena sativa; test: Herbicidal activity against Avena sativa under paddy conditions; type: functional, organism-based
[18] = test system: Convolvulaceae; test: Pre-emergence herbicidal activity against Convolvulaceae (morning glory family); type: functional, organism-based
[19] = test system: Avena sativa; test: Pre-emergence herbicidal activity against Avena sativa; type: functional, organism-based
[20] = test system: Avena sativa; test: Post-emergence herbicidal activity against Avena sativa; type: functional, organism-based
[21] = test system: Spodoptera litura; test: Insecticidal activity against Spodoptera litura; type: functional, organism-based
[22] = test system: Tetranychus cinnabarinus; test: Insecticidal activity against Tetranychus cinnabarinus (carmine spider mite); type: functional, organism-based
[23] = test system: Culex pipiens pallens; test: Insecticidal activity against Culex pipiens pallens (mosquito) at 3 to 5 ppm; type: functional, organism-based
[24] = test system: Musca domestica; test: Insecticidal activity against Musca domestica (house fly); type: functional, organism-based
[25] = test system: Rhizoctonia solani; test: Fungicidal activity against Rhizoctonia solani at 500 ppm after 7 days by poisoned food technique; type: functional; details: 168 h, read-out: GI
Outline: (§1)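 Cultures kept on potato dextrose agar. Each compound, dissolved in acetone, was added to potato dextrose agar at a final 500 ppm (w/v) (poisoned food technique). A disc cut from the periphery of a seven-day-old culture was inoculated onto each set. Control sets held potato dextrose agar only. The read-out is percentage inhibition of fungal growth relative to control.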

[26] = test system: Helminthosporium; test: Fungicidal activity against Helminthosporium oryzae at 500 ppm after 7 days by poisoned food technique; type: functional; details: 168 h, read-out: GI; outline: as §1

Row | Compound | Activity [1] | Activity [2] | Activity [3] | Activity [4] | Activity [5] | Activity [6] | Activity [7] | Activity [8] | Activity [9] | Activity [10] | Activity [11] | Activity [12] | Activity [13] | Activity [14] | Activity [15] | Activity [16] | Activity [17] | Activity [18] | Activity [19] | Activity [20] | further results
1 | Nn1c(SCc2nc3ccccc3[nH]2)nnc1-c1ccccc1 | inactive | inactive | inactive | inactive | inactive | inactive | inactive | inactive | inactive | inactive | inactive | inactive | inactive | inactive | inactive | inactive | inactive | inactive | inactive | inactive | Activity [21]: inactive; Activity [22]: inactive; Activity [23]: Active; Activity [24]: inactive; inhibition of growth at 500 ppm [25]: 74.5%; inhibition of growth at 500 ppm [26]: 92.5%
2 | Cc1ccc2[nH]c(CSc3nnc(-c4cccc(Cl)c4)s3)nc2c1 | inactive | inactive | inactive | inactive | inactive | inactive | inactive | inactive | inactive | inactive | inactive | inactive | inactive | inactive | inactive | inactive | inactive | inactive | inactive | inactive | Activity [21]: inactive; Activity [22]: inactive; Activity [23]: Active; Activity [24]: inactive; inhibition of growth at 500 ppm [25]: 60.4%; inhibition of growth at 500 ppm [26]: 81.2%
3 | Cc1ccc2[nH]c(CSc3nnc(-c4ccc(Cl)cc4)o3)nc2c1 | inactive | inactive | inactive | inactive | inactive | inactive | inactive | inactive | inactive | inactive | inactive | inactive | inactive | inactive | inactive | inactive | inactive | inactive | inactive | inactive | Activity [21]: inactive; Activity [22]: inactive; Activity [23]: Active; Activity [24]: inactive; inhibition of growth at 500 ppm [25]: 100%; inhibition of growth at 500 ppm [26]: 100%
4 | Nn1c(SCc2nc3ccccc3[nH]2)nnc1-c1ccncc1 | inactive | inactive | inactive | inactive | inactive | inactive | inactive | inactive | inactive | inactive | inactive | inactive | inactive | inactive | inactive | inactive | inactive | inactive | inactive | inactive | Activity [21]: inactive; Activity [22]: inactive; Activity [23]: Active; Activity [24]: inactive; inhibition of growth at 500 ppm [25]: 29.3%; inhibition of growth at 500 ppm [26]: 30%
